ChEMBL document CHEMBL3414483, “New heterocyclic hybrids of pyrazole and its bioisosteres: design, synthesis and biological evaluation as dual acting antimalarial-antileishmanial agents” (Eur J Med Chem, 2015)
In brackets after ≈: the same amount, converted by molar mass. Activity calls are given as the source filed them. The calls are words filed in the database; no cut-off is given here.

Legend:
[1] = system: Leishmania aethiopica; test: Antileishmanial activity against promastigote stage of Leishmania aethiopica after 24 hrs by alamar blue staining-based […]; type: functional, organism-based
In short: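 L. aethiopica promastigotes, 3 × 10^6 per well, given compounds from DMSO stocks in three-fold dilutions at 10 to 0.04 µg/ml (final DMSO ≤0.1%), in duplicate, at room temperature (21 ± 1 °C). Alamar blue (resazurin) was added after 24 h and absorbance read 48 h later at 540 and 630 nm. Negative control was parasites, medium and DMSO.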

[2] = system: Leishmania aethiopica; test: Antileishmanial activity against amastigote stage of Leishmania aethiopica after 72 hrs by resazurin staining-based fluorescence assay; type: functional, organism-based
In short: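 Axenic L. aethiopica amastigotes (50 µl of 2 × 10^7 cells/ml) exposed to serial dilutions at final 0.04–10 µg/ml for 72 h at 31 °C, humidified, 5% CO₂. Resazurin was added at 68 h and fluorescence read at 72 h (ex 530/em 590 nm). EC50 from sigmoidal dose–response fits, mean ± SD of triplicate experiments run in duplicate. Controls were medium alone and 1% DMSO.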

[3] = system: Plasmodium berghei; test: Antimalarial activity against Plasmodium berghei str. ANKA infected in Swiss albino mouse assessed as supression of parasitemia at 0.048 mmol/kg/day, po qd for 3 days by microscopic analysis relative to control; type: functional
In short: (§1)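 Four-day suppressive test. Mice were infected iv on day 0 with 0.2 ml of 2 × 10^7 P. berghei ANKA-parasitized erythrocytes from a donor mouse, diluted in saline. From 2 h post-infection they were dosed orally at 0.048 mmol/kg/day for days 0–3, five mice per group. The vehicle was 7% Tween and 3% ethanol in water. On day 4, Giemsa smears were scored over 5 fields of about 100 RBC each. Suppression was calculated relative to the vehicle group, taken as 100%.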

[4] = system: Plasmodium berghei; test: Antimalarial activity against Plasmodium berghei str. ANKA infected in Swiss albino mouse assessed as parasitemia at 0.048 mmol/kg/day, po qd […] by microscopic analysis relative to control; type: functional; in short: as §1
[5] = system: Plasmodium berghei; test: Antimalarial activity against Plasmodium berghei str. ANKA infected in Swiss albino mouse assessed as survival at 0.048 mmol/kg/day, po qd for 3 days by microscopic analysis relative to control; type: functional
In short: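 P. berghei ANKA infected mice, 4-day suppressive test. Day 0: 0.2 ml of 2 x 10^7 parasitized erythrocytes given i.v. (donor blood, 20-30% parasitemia, diluted in saline). Oral dosing at 0.048 mmol/kg/day from 2 h post-infection, then days 1-3 at 24 h intervals. Vehicle 7% Tween, 3% ethanol in water. Five mice/group. Survival time recorded per mouse; mean compared with vehicle group.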

## CCCCCCCCCCCCCCCCOP(=O)([O-])OCC[N+](C)(C)C [MILTEFOSINE]
[1]
  IC50: 3.19 µg/mL (≈ 7.83 µM)
[2]
  IC50: 0.3 µg/mL (≈ 0.736 µM)

## CCN(CC)CCCC(C)Nc1ccnc2cc(Cl)ccc12.O=P(O)(O)O.O=P(O)(O)O (stereo not given) [CHLOROQUINE PHOSPHATE]
[3]
  Activity: 100%
[4]
  Activity: 0%
[5]
  Activity: Active

## Cc1ccc(-c2nn(-c3ccc(Br)cc3)cc2/C=N/NC(=S)Nc2ccccc2)cc1
[1]
  IC50: 3.62 µg/mL (≈ 7.39 µM)
[2]
  IC50: 2.41 µg/mL (≈ 4.91 µM)
[3]
  Activity: 65.12%
[4]
  Activity: 30%
[5]
  Survival: 8.84 days

## Cc1ccc(-c2nn(-c3ccc(C)cc3)cc2/C=N/N=C2/SCC(=O)N2c2ccccc2)cc1
[1]
  IC50: 0.882 µg/mL (≈ 1.89 µM)
[2]
  IC50: 0.58 µg/mL (≈ 1.25 µM)
[3]
  Activity: 88.37%
[4]
  Activity: 10%
[5]
  Survival: 10.64 days

## Cc1ccc(-c2nn(-c3ccc(Br)cc3)cc2C2CC(c3ccccc3)=NN2c2ccccc2)cc1 (stereo not given)
[1]
  IC50: 2.91 µg/mL (≈ 5.46 µM)
[2]
  IC50: 1.24 µg/mL (≈ 2.32 µM)
[3]
  Activity: 74.42%
[4]
  Activity: 22%
[5]
  Survival: 10.64 days

## O=[N+]([O-])c1ccc(-c2nn(-c3ccc(Br)cc3)cc2C2CC(c3ccccc3)=NN2c2ccccc2)cc1 (stereo not given)
[1]
  IC50: 3.85 µg/mL (≈ 6.82 µM)
[2]
  IC50: 2.01 µg/mL (≈ 3.56 µM)
[3]
  Activity: 62.79%
[4]
  Activity: 32%
[5]
  Survival: 9.84 days

## CC(=O)N1N=C(c2ccccc2)CC1c1cn(-c2ccc(Br)cc2)nc1-c1ccc([N+](=O)[O-])cc1 (stereo not given)
[1]
  IC50: 1.09 µg/mL (≈ 2.05 µM)
[2]
  IC50: 0.89 µg/mL (≈ 1.68 µM)
[3]
  Activity: 69.77%
[4]
  Activity: 26%
[5]
  Survival: 6.62 days

## CC(=O)N(C1=NN(C(C)=O)C(c2cn(-c3ccc(Br)cc3)nc2-c2ccc(C)cc2)S1)c1ccccc1 (stereo not given)
[1]
  IC50: 0.468 µg/mL (≈ 0.815 µM)
[2]
  IC50: 0.74 µg/mL (≈ 1.29 µM)
[3]
  Activity: 86.05%
[4]
  Activity: 12%
[5]
  Survival: 12.68 days

## O=Cc1cn(-c2ccc(Br)cc2)nc1-c1ccc([N+](=O)[O-])cc1
[1]
  IC50: 4.84 µg/mL (≈ 13 µM)
[2]
  IC50: 2.03 µg/mL (≈ 5.45 µM)
[3]
  Activity: 59.3%
[4]
  Activity: 35%
[5]
  Survival: 8.71 days

## Cc1ccc(-c2nn(-c3ccc(Br)cc3)cc2C2CC(c3ccccc3)=NN2)cc1 (stereo not given)
[1]
  IC50: 2.01 µg/mL (≈ 4.4 µM)
[2]
  IC50: 1.88 µg/mL (≈ 4.11 µM)
[3]
  Activity: 67.44%
[4]
  Activity: 28%
[5]
  Survival: 7.88 days

## Cc1ccc(-c2nn(-c3ccc(C)cc3)cc2C2CC(c3ccccc3)=NN2)cc1 (stereo not given)
[1]
  IC50: 2.84 µg/mL (≈ 7.25 µM)
[2]
  IC50: 2.37 µg/mL (≈ 6.04 µM)
[3]
  Activity: 65.12%
[4]
  Activity: 30%
[5]
  Survival: 7.62 days

## Cc1ccc(-c2nn(-c3ccc(Br)cc3)cc2/C=C/C(=O)c2ccccc2)cc1
[1]
  IC50: 1.03 µg/mL (≈ 2.32 µM)
[2]
  IC50: 1.01 µg/mL (≈ 2.28 µM)
[3]
  Activity: 74.42%
[4]
  Activity: 22%
[5]
  Survival: 11.8 days

## CCC(=O)N1N=C(c2ccccc2)CC1c1cn(-c2ccc(Br)cc2)nc1-c1ccc(C)cc1 (stereo not given)
[1]
  IC50: 2.04 µg/mL (≈ 3.98 µM)
[2]
  IC50: 1.79 µg/mL (≈ 3.49 µM)
[3]
  Activity: 51.16%
[4]
  Activity: 42%
[5]
  Survival: 6.86 days

## Cc1ccc(-c2nn(-c3ccc(Br)cc3)cc2C=O)cc1
[1]
  IC50: 3.11 µg/mL (≈ 9.12 µM)
[2]
  IC50: 1.82 µg/mL (≈ 5.33 µM)
[3]
  Activity: 65.11%
[4]
  Activity: 30%
[5]
  Survival: 8.4 days

## CCC(=O)N1N=C(c2ccccc2)CC1c1cn(-c2ccc(C)cc2)nc1-c1ccc(C)cc1 (stereo not given)
[1]
  IC50: 1.6 µg/mL (≈ 3.57 µM)
[2]
  IC50: 1.02 µg/mL (≈ 2.27 µM)
[3]
  Activity: 55.81%
[4]
  Activity: 38%
[5]
  Survival: 8.84 days

## Cc1ccc(-c2nn(-c3ccc(C)cc3)cc2C2CC(c3ccccc3)=NN2c2ccccc2)cc1 (stereo not given)
[1]
  IC50: 3.09 µg/mL (≈ 6.59 µM)
[2]
  IC50: 1.78 µg/mL (≈ 3.8 µM)
[3]
  Activity: 69.77%
[4]
  Activity: 26%
[5]
  Survival: 10.82 days
